In brackets after ≈: the same amount, converted by molar mass.
Tests used:
[1] = test system: Aspergillus nidulans; test: Antifungal activity against Aspergillus nidulans ATCC 38163 assessed as fungal growth inhibition by double dilution method; format: functional
[2] = test system: Pichia kudriavzevii; test: Antifungal activity against Pichia kudriavzevii ATCC 6258 assessed as fungal growth inhibition by double dilution method; format: functional
In short: (§1)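 Broth microdilution after CLSI M27-A3/M38-A2 with minor changes. Single colony grown overnight in YPD at 35 °C, 200 rpm. Compound final range 0.06-31.3 µg/mL; incubated 48 h at 35 °C.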

[3] = test system: Clavispora lusitaniae; test: Antifungal activity against Clavispora lusitaniae AR Bank # 398 assessed as fungal growth inhibition by double dilution method; format: functional; in short: as §1
[4] = test system: [Candida] auris; test: Antifungal activity against Candida auris AR Bank # 0384 assessed as fungal growth inhibition by double dilution method; format: functional; conditions: Candidozyma auris; in short: as §1
[5] = test system: Aspergillus fumigatus; test: Antifungal activity against Aspergillus fumigatus NRRL 5109 assessed as fungal growth inhibition by double dilution method; format: functional
[6] = test system: [Candida] auris; test: Antifungal activity against Candida auris AR Bank # 384 assessed as fungal growth inhibition by double dilution method; format: functional; conditions: Candidozyma auris; in short: as §1
[7] = test system: J774.A1; test: Cytotoxicity against J774A.1 cells assessed as reduction in cell viability at 31.3 microg/ml; format: toxicity, cell-based; conditions: mouse, dose 31.3 µg/ml
In short: (§2)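 Cells in DMEM with 10% FBS and 1% Pen/Strep, seeded at 10,000 cells/well and held overnight at 37 °C, 5% CO2. Compounds added at final 31.3-0.12 µg/mL (0.05% DMSO vehicle) for 24 h. Resazurin then added for 6 h; fluorescence read at ex 560/em 590. Triton X-100 1% as positive control; values normalized to vehicle. Run in quadruplicate.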

[8] = test system: Candida albicans; test: Antifungal activity against itraconazole/fluconazole resistant Candida albicans ATCC MYA-1237 assessed as fungal growth inhibition by double dilution method; format: functional
In short: (§3)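 Broth microdilution after CLSI M27-A3/M38-A2 with minor modifications. A single colony was grown overnight in YPD at 35 °C with shaking at 200 rpm. Cells were mixed 1:1 with compound (final 0.06-31.3 µg/mL, from DMSO stocks) and incubated 48 h at 35 °C.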

[9] = test system: Candida albicans; test: Antifungal activity against itraconazole/fluconazole resistant Candida albicans ATCC 90819 assessed as fungal growth inhibition by double dilution method; format: functional; in short: as §3
[10] = test system: [Candida] auris; test: Antifungal activity against Candida auris AR Bank # 381 assessed as fungal growth inhibition by double dilution method; format: functional; conditions: Candidozyma auris; in short: as §1
[11] = test system: Saccharomyces cerevisiae; test: Antifungal activity against Saccharomyces cerevisiae AR Bank # 399 assessed as fungal growth inhibition by double dilution method; format: functional; in short: as §1
[12] = test system: Saccharomyces cerevisiae; test: Antifungal activity against Saccharomyces cerevisiae AR Bank # 400 assessed as fungal growth inhibition by double dilution method; format: functional; in short: as §1
[13] = test system: [Candida] auris; test: Antifungal activity against Candida auris AR Bank # 385 assessed as fungal growth inhibition by double dilution method; format: functional; conditions: Candidozyma auris; in short: as §1
[14] = test system: [Candida] auris; test: Antifungal activity against Candida auris AR Bank # 383 assessed as fungal growth inhibition by double dilution method; format: functional; conditions: Candidozyma auris; in short: as §1
[15] = test system: Nakaseomyces glabratus; test: Antifungal activity against Candida glabrata ATCC 22019 assessed as fungal growth inhibition by double dilution method; format: functional; in short: as §1
[16] = test system: [Candida] auris; test: Antifungal activity against Candida auris AR Bank # 389 assessed as fungal growth inhibition by double dilution method; format: functional; conditions: Candidozyma auris; in short: as §1
[17] = test system: Nakaseomyces glabratus; test: Antifungal activity against Candida glabrata ATCC 2001 assessed as fungal growth inhibition by double dilution method; format: functional; in short: as §1
[18] = test system: Candida albicans; test: Antifungal activity against Candida albicans ATCC 64124 assessed as fungal growth inhibition by double dilution method; format: functional; in short: as §3
[19] = test system: [Candida] auris; test: Antifungal activity against Candida auris AR Bank # 390 assessed as fungal growth inhibition by double dilution method; format: functional; conditions: Candidozyma auris; in short: as §1
[20] = test system: Aspergillus flavus; test: Antifungal activity against Aspergillus flavus ATCC MYA-3631 assessed as fungal growth inhibition by double dilution method; format: functional
[21] = test system: Candida albicans; test: Antifungal activity against itraconazole/fluconazole susceptible Candida albicans ATCC MYA-2310 assessed as fungal growth inhibition by double dilution method; format: functional; in short: as §3
[22] = test system: [Candida] auris; test: Antifungal activity against Candida auris AR Bank # 388 assessed as fungal growth inhibition by double dilution method; format: functional; conditions: Candidozyma auris; in short: as §1
[23] = test system: Candida duobushaemulonii; test: Antifungal activity against Candida duobushaemulonii AR Bank # 391 assessed as fungal growth inhibition by double dilution method; format: functional; conditions: Candidozyma duobushaemuli; in short: as §1
[24] = test system: HepG2; test: Cytotoxicity against human HepG2 cells assessed as reduction in cell viability upto 31.3 microg/ml; format: toxicity, cell-based; conditions: dose < 31.3 µg/ml; in short: as §2
[25] = test system: Candida albicans; test: Antifungal activity against itraconazole/fluconazole resistant Candida albicans ATCC MYA-1003 assessed as fungal growth inhibition by double dilution method; format: functional; in short: as §3
[26] = test system: Pichia kudriavzevii; test: Antifungal activity against Pichia kudriavzevii AR Bank # 397 assessed as fungal growth inhibition by double dilution method; format: functional; in short: as §1
[27] = test system: [Candida] haemuloni; test: Antifungal activity against Candida haemulonii AR Bank # 395 assessed as fungal growth inhibition by double dilution method; format: functional; conditions: Candidozyma haemuli; in short: as §1
[28] = test system: [Candida] auris; test: Antifungal activity against Candida auris AR Bank # 386 assessed as fungal growth inhibition by double dilution method; format: functional; conditions: Candidozyma auris; in short: as §1
[29] = test system: Kodamaea ohmeri; test: Antifungal activity against Kodamaea ohmeri AR Bank # 396 assessed as fungal growth inhibition by double dilution method; format: functional; in short: as §1
[30] = test system: Cryptococcus neoformans; test: Antifungal activity against Cryptococcus neoformans ATCC MYA-895 assessed as fungal growth inhibition by double dilution method; format: functional; in short: as §1
[31] = test system: HEK293; test: Cytotoxicity against human HEK-293 cells assessed as reduction in cell viability at 31.3 microg/ml; format: toxicity, cell-based; conditions: dose 31.3 µg/ml; in short: as §2
[32] = test system: Aspergillus terreus; test: Antifungal activity against Aspergillus terreus ATCC MYA-3633 assessed as fungal growth inhibition by double dilution method; format: functional
[33] = test system: Aspergillus fumigatus; test: Antifungal activity against Aspergillus fumigatus NRRL 6113 assessed as fungal growth inhibition by double dilution method; format: functional
[34] = test system: Candida albicans; test: Antifungal activity against Candida albicans ATCC 10231 assessed as fungal growth inhibition by double dilution method; format: functional; in short: as §1
[35] = test system: Aspergillus fumigatus; test: Antifungal activity against Aspergillus fumigatus NRRL 163 assessed as fungal growth inhibition by double dilution method; format: functional
[36] = test system: Candida duobushaemulonii; test: Antifungal activity against Candida duobushaemulonii AR Bank # 394 assessed as fungal growth inhibition by double dilution method; format: functional; conditions: Candidozyma duobushaemuli; in short: as §1
[37] = test system: Candida albicans; test: Antifungal activity against itraconazole/fluconazole susceptible Candida albicans ATCC MYA-2876 assessed as fungal growth inhibition by double dilution method; format: functional; in short: as §3
[38] = test system: [Candida] auris; test: Antifungal activity against Candida auris AR Bank # 387 assessed as fungal growth inhibition by double dilution method; format: functional; conditions: Candidozyma auris; in short: as §1
[39] = test system: [Candida] haemuloni; test: Antifungal activity against Candida haemulonii AR Bank # 393 assessed as fungal growth inhibition by double dilution method; format: functional; conditions: Candidozyma haemuli; in short: as §1
[40] = test system: [Candida] auris; test: Antifungal activity against Candida auris AR Bank # 382 assessed as fungal growth inhibition by double dilution method; format: functional; conditions: Candidozyma auris; in short: as §1
[41] = test system: Candida duobushaemulonii; test: Antifungal activity against Candida duobushaemulonii AR Bank # 392 assessed as fungal growth inhibition by double dilution method; format: functional; conditions: Candidozyma duobushaemuli; in short: as §1
[42] = test system: [Candida] auris; test: Antifungal activity against Candida auris AR Bank # 0390 assessed as fungal growth inhibition by double dilution method; format: functional; conditions: Candidozyma auris; in short: as §1

O=C(NNc1cccc(Cl)c1)c1cnccn1
MIC [1]: 0.98 µg/mL (≈ 3.94 µM)
MIC [2]: 0.24 µg/mL (≈ 0.965 µM)
MIC [3]: 0.49 µg/mL (≈ 1.97 µM)
MIC [4]: 1.95 µg/mL (≈ 7.84 µM)
MIC [5]: > 31.3 µg/mL
MIC [6]: 0.98 µg/mL (≈ 3.94 µM)
Activity [7]: Non-Toxic
MIC [8]: 0.98 µg/mL (≈ 3.94 µM)
MIC [9]: 3.9 µg/mL (≈ 15.7 µM)
MIC [10]: 0.49 µg/mL (≈ 1.97 µM)
MIC [11]: 0.98 µg/mL (≈ 3.94 µM)
MIC [12]: 0.98 µg/mL (≈ 3.94 µM)
MIC [13]: 0.24 µg/mL (≈ 0.965 µM)
MIC [14]: 0.24 µg/mL (≈ 0.965 µM)
MIC [15]: 1.95 µg/mL (≈ 7.84 µM)
MIC [16]: 0.24 µg/mL (≈ 0.965 µM)
MIC [17]: 3.9 µg/mL (≈ 15.7 µM)
MIC [18]: 1.95 µg/mL (≈ 7.84 µM)
MIC [19]: 0.49 µg/mL (≈ 1.97 µM)
MIC [20]: > 31.3 µg/mL
MIC [21]: 7.8 µg/mL (≈ 31.4 µM)
MIC [22]: 0.24 µg/mL (≈ 0.965 µM)
MIC [23]: 0.24 µg/mL (≈ 0.965 µM)
Activity [24]: Non-Toxic
MIC [25]: 0.98 µg/mL (≈ 3.94 µM)
MIC [26]: 0.12 µg/mL (≈ 0.483 µM)
MIC [27]: 0.24 µg/mL (≈ 0.965 µM)
MIC [28]: ≤ 0.06 µg/mL
MIC [29]: 0.12 µg/mL (≈ 0.483 µM)
MIC [30]: 0.24 µg/mL (≈ 0.965 µM)
Activity [31]: Non-Toxic
MIC [32]: 0.98 µg/mL (≈ 3.94 µM)
MIC [33]: > 31.3 µg/mL
MIC [34]: 0.24 µg/mL (≈ 0.965 µM)
MIC [35]: > 31.3 µg/mL
MIC [36]: 0.12 µg/mL (≈ 0.483 µM)
MIC [37]: 1.95 µg/mL (≈ 7.84 µM)
MIC [38]: 0.24 µg/mL (≈ 0.965 µM)
MIC [39]: 0.24 µg/mL (≈ 0.965 µM)
MIC [40]: 0.12 µg/mL (≈ 0.483 µM)
MIC [41]: 0.12 µg/mL (≈ 0.483 µM)
MIC [42]: 0.98 µg/mL (≈ 3.94 µM)

COc1cccc(NNC(=O)c2cnccn2)c1
MIC [1]: 1.95 µg/mL (≈ 7.98 µM)
MIC [2]: 0.49 µg/mL (≈ 2.01 µM)
MIC [3]: 1.95 µg/mL (≈ 7.98 µM)
MIC [4]: 1.95 µg/mL (≈ 7.98 µM)
MIC [5]: 7.8 µg/mL (≈ 31.9 µM)
MIC [6]: 1.95 µg/mL (≈ 7.98 µM)
Activity [7]: Non-Toxic
MIC [8]: 1.95 µg/mL (≈ 7.98 µM)
MIC [9]: 1.95 µg/mL (≈ 7.98 µM)
MIC [10]: 1.95 µg/mL (≈ 7.98 µM)
MIC [11]: 7.8 µg/mL (≈ 31.9 µM)
MIC [12]: 3.9 µg/mL (≈ 16 µM)
MIC [13]: 7.8 µg/mL (≈ 31.9 µM)
MIC [14]: 1.95 µg/mL (≈ 7.98 µM)
MIC [15]: 1.95 µg/mL (≈ 7.98 µM)
MIC [16]: 0.98 µg/mL (≈ 4.01 µM)
MIC [17]: 7.8 µg/mL (≈ 31.9 µM)
MIC [18]: 0.98 µg/mL (≈ 4.01 µM)
MIC [19]: 0.98 µg/mL (≈ 4.01 µM)
MIC [20]: > 31.3 µg/mL
MIC [21]: 1.95 µg/mL (≈ 7.98 µM)
MIC [22]: 3.9 µg/mL (≈ 16 µM)
MIC [23]: 3.9 µg/mL (≈ 16 µM)
Activity [24]: Non-Toxic
MIC [25]: 0.98 µg/mL (≈ 4.01 µM)
MIC [26]: 0.49 µg/mL (≈ 2.01 µM)
MIC [27]: 0.49 µg/mL (≈ 2.01 µM)
MIC [28]: 0.49 µg/mL (≈ 2.01 µM)
MIC [29]: 0.49 µg/mL (≈ 2.01 µM)
MIC [30]: 0.49 µg/mL (≈ 2.01 µM)
Activity [31]: Non-Toxic
MIC [32]: 1.95 µg/mL (≈ 7.98 µM)
MIC [33]: > 31.3 µg/mL
MIC [34]: 0.49 µg/mL (≈ 2.01 µM)
MIC [35]: 15.6 µg/mL (≈ 63.9 µM)
MIC [36]: 1.95 µg/mL (≈ 7.98 µM)
MIC [37]: 1.95 µg/mL (≈ 7.98 µM)
MIC [38]: 0.98 µg/mL (≈ 4.01 µM)
MIC [39]: 0.49 µg/mL (≈ 2.01 µM)
MIC [40]: 0.98 µg/mL (≈ 4.01 µM)
MIC [41]: 0.98 µg/mL (≈ 4.01 µM)
MIC [42]: 0.98 µg/mL (≈ 4.01 µM)
